Screening results as filed in PubChem BioAssay.
CSN deneddyl inh: blocks human CSN-mediated cullin deneddylation; Q92905; Purified CSN, SCF-Nedd8-OG deneddylation, fluorescence polarization; inhibition, % at 12.5 µM; hit rate 0.38% among 360,000; AID 651999;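 active = pattern-corrected inhibition above about 35%, with an unprinted fluorescence ratio check between 0.5 and 1.5, limit read from the data, passing the limit was not always enough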
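Assay system: purified human Csn5 enzyme expressed in HEK293T cells; measure: % inhibition; also added: SCFSkp2-Nedd8OG substrate at 10 nM final; technique: fluorescence polarization; times: reaction 90 min, room temperature; medium: Tris buffer pH 7.5, NaCl, DTT, Tween-20, trehalose, ovalbumin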
HNF4A DNA FP: change in binding of human HNF4 alpha to DNA; HNF4a-FITC DNA binding, fluorescence polarization, 1 h; activity change, % at 10 µM; hit rate 0.3% among 360,000; AID 1224865; in the data active = activity change above about 30%, passing the limit was not always enough
aDG glyco act: increases alpha dystroglycan glycosylation; Pro5-aDG cells, alpha-DG glycosylation AlphaScreen (IIH6); 0% Pro5, 100% B10-LARGE cell signal; activation, % at 10 µM; hit rate 0.22% among 360,000; AID 624168;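 active = activation of at least 8% versus controls, or a plate z-score of at least 8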;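 note: Pro5 are CHO cells carrying HIG-tagged alpha-DG that lacks glycosylation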
TPT1 inh: C. albicans TPT1 enzyme inhibition; recombinant caTPT1, FP RNA substrate dephosphorylation; hit rate 0.81% among 300,000; AID 1962; inhibition, % at 5 µM;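 active = inhibition above the mean of all tested compounds plus 3 SD, set per screening campaign, cut at about 24% in these data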
Rpn11 inh: blocks the human proteasome subunit Rpn11. AID 588493. inhibition, % at 20 µM. human 26S proteasome, Ub4-pepOG fluorescence polarization; 20S core pre-blocked with epoxomicin. hit rate 0.59% among 360,000. O00487;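 active = inhibition at 20 µM, scaled to each plate's controls, above about 33%, limit read from the data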
Target sequence (O00487 whole entry, looked up): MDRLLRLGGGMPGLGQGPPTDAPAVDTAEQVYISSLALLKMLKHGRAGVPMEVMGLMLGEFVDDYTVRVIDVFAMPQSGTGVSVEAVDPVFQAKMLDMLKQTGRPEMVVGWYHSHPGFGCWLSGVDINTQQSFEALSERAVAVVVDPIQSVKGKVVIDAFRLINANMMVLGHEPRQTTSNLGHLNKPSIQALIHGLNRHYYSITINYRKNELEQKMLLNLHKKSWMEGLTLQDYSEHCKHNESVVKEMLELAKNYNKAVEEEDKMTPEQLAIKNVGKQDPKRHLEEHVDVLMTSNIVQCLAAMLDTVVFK
XiGFP reactiv: X-chromosome reactivation activator; XiGFP mouse fibroblasts, % GFP-positive cells imaging, 3 d; cells co-treated with 5-aza-dC sensitizer; scaled so ellipticine positive control = 100%; AID 743238; hit rate 0.055% among 360,000; activation, % at 7.58 µM;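 active = mean normalized replicate activation at least 10% and every replicate at or above 10%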
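Material: XiGFP fibroblasts, SV40-immortalized. Buffer or medium: DMEM plus 5-aza-dC sensitizer. Compound: single concentration per compound, delivered by pin transfer. Times: 3 days compound exposure. Controls: ellipticine 6 µM.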
Rpn11 confirm: Rpn11 inhibition confirmation, single concentration. hit rate 29% among 1,900. shares compounds with Rpn11 inh. AID 602318. purified human 26S proteasome, Ub4-pepOG fluorescence polarization; proteasome pretreated with epoxomicin. inhibition, % at 20 µM
MMP-2 counter-1: counter-screen for RPN11 inhibitors: inhibition of human MMP-2. inhibition, % at 20 µM. hit rate 4% among 1,900. AID 602330. recombinant MMP-2, FRET peptide cleavage fluorescence. shares compounds with Rpn11 inh;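 note: human MMP-2 activated beforehand with APMA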
Thrombin inh: thrombin (bovine) inhibition counter-screen | shares compounds with Rpn11 inh | inhibition, % at 20 µM | hit rate 13% among 1,900 | bovine thrombin cleavage of Ub4-pepOG, fluorescence polarization;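 active = mean inhibition at least 40% at 20 µM, or signal 3 deviations below plate average, so some actives read negative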
CSN deneddyl val: validation of inhibitors of human CSN-mediated cullin deneddylation; shares compounds with CSN deneddyl inh; inhibition, % at 16.6 µM; hit rate 62% among 540; Csn5 deneddylation of SCF-Nedd8OG, fluorescence polarization, 90 min; in the data active = inhibition above about 50%
MMP-2 counter-2: MMP-2 (human) inhibition, counter-screen for CSN hits; shares compounds with CSN deneddyl inh; hit rate 33% among 540; inhibition, % at 16.6 µM; recombinant MMP-2, FRET substrate fluorescence, 60 min;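 active = corrected plate-normalized z-score of 5 or more, or -5 or less, or inhibition of 15% or more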
Thrombin cntr: blocks bovine thrombin in a CSN deneddylation counter-screen; inhibition, % at 16.6 µM; shares compounds with CSN deneddyl inh; bovine thrombin cleavage of Ub4-pepOG, fluorescence polarization; hit rate 49% among 540;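 active = inhibition at or above a set limit, with a fluorescence interference ratio between 0.5 and a set maximum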
Each line names hits and unclear results; the compound was inactive in the other large screens (follow-up assays come after a bar, where shown). A selection: hits, their analogues and other compounds. The true share with any hit is near 1.3%. Cut-off read from the data, not from the text of the source, unless noted: active = inhibition above about 40%; inactive = the rest.

CCN1/C(=C\c2ccc3cc(C)ccc3[n+]2CC)Sc2cc(C)c(C)cc21	CSN deneddyl inh 65.6, HNF4A DNA FP 106.6, Rpn11 inh 91.8, XiGFP reactiv 77.2 (no result: TPT1 inh) | Rpn11 confirm 88.7 | MMP-2 counter-1 inactive | Thrombin inh 144.8 | CSN deneddyl val inactive | MMP-2 counter-2 19.9 | Thrombin cntr 113.2
O=C(Nc1ccc(C2=NCCN2)cc1)c1ccc(C(=O)Nc2ccc(C3=NCCN3)cc2)c(Cl)c1	CSN deneddyl inh 114.0, Rpn11 inh 89.7 | Rpn11 confirm 69.5 | MMP-2 counter-1 47.1 | Thrombin inh inactive | CSN deneddyl val inactive | MMP-2 counter-2 71.9 | Thrombin cntr inactive
O=C1c2cc(CO)cc(O)c2C(=O)c2c(O[C@@H]3OC(CO)[C@@H](O)[C@@H](O)[C@@H]3O)cccc21 (stereo partly specified)	none (no result: XiGFP reactiv)
COC(=O)c1ccc(COc2ccc(/C=C(\C#N)c3nc4ccccc4[nH]3)cc2OC)o1	CSN deneddyl inh 57.5, Rpn11 inh 138.0 (no result: XiGFP reactiv) | Rpn11 confirm 126.8 | MMP-2 counter-1 inactive | Thrombin inh 90.2 | CSN deneddyl val inactive | MMP-2 counter-2 inactive | Thrombin cntr 41.3
CCN1/C(=C/c2ccc3cc(C)cc(C)c3[n+]2CC)Sc2cc(C)ccc21	CSN deneddyl inh 81.0, HNF4A DNA FP 150.7, Rpn11 inh 169.5, XiGFP reactiv 109.6 (no result: TPT1 inh) | Rpn11 confirm 89.0 | MMP-2 counter-1 inactive | Thrombin inh 134.7 | CSN deneddyl val inactive | MMP-2 counter-2 64.3 | Thrombin cntr 22.8
COc1cc(/C=C2\SC(=Nc3ccc(O)cc3)NC2=O)cc(OC)c1OC	none (no result: CSN deneddyl inh, HNF4A DNA FP, aDG glyco act, Rpn11 inh)
COc1ccccc1-c1cn(CC[C@@H]2CC[C@H](NC(=O)C3CC3)[C@H](CO)O2)nn1	none (no result: CSN deneddyl inh, HNF4A DNA FP, aDG glyco act, TPT1 inh, Rpn11 inh)
O=C(C1CC1)N1CC(=O)N2[C@H](CO)[C@H](c3ccc(-c4cccnc4)cc3)[C@@H]2C1	none (no result: CSN deneddyl inh, HNF4A DNA FP, aDG glyco act, TPT1 inh, Rpn11 inh)
CCC(=O)Nc1ccc2c(c1)C(=O)N(C)C[C@H](OC)[C@H](C)CN(C(=O)CN(C)C)[C@H](C)CO2	none (no result: CSN deneddyl inh, HNF4A DNA FP, aDG glyco act, TPT1 inh, Rpn11 inh)
C=CCn1c(N)c(C(=O)NCC2CCCO2)c2nc3ccccc3nc21 (stereo unspecified)	CSN deneddyl inh 36.0, Rpn11 inh 42.8 (no result: XiGFP reactiv) | Rpn11 confirm inactive | MMP-2 counter-1 inactive | Thrombin inh inactive | CSN deneddyl val 101.2 | MMP-2 counter-2 inactive | Thrombin cntr inactive
COc1ccc(-c2cc(C#N)nc(N3CCN(C)CC3)n2)cc1	none
CCN1CCN(Cc2ccc(NC(=O)c3ccc(C)c(NC(=O)c4cccc(-c5cn[nH]c(=O)c5)c4)c3)cc2C(F)(F)F)CC1	none (no result: XiGFP reactiv)
O=C(O)CCCCCN1C(=O)/C(=C/c2cn(-c3ccccc3)nc2-c2cccs2)SC1=S	CSN deneddyl inh 91.9, Rpn11 inh 50.7 (no result: TPT1 inh) | Rpn11 confirm 84.0 | MMP-2 counter-1 inactive | Thrombin inh 47.6 | CSN deneddyl val 82.1 | MMP-2 counter-2 inactive | Thrombin cntr 21.8
